# Data as given in ChEMBL document CHEMBL1764970, “New glucocerebrosidase inhibitors by exploration of chemical diversity of N-substituted aminocyclitols using click chemistry and in situ screening” (J Med Chem, 2011).
# Calls of active or inactive are those of the source. No cut-off for these calls is given here.
# Legend:
# [1] = biological target: T1, Lysosomal acid glucosylceramidase (Homo sapiens, UniProt P04062); assay: Inhibition of recombinant glucocerebrosidase in McIlvaine buffer at pH 5.2 after 10 mins by fluorometric analysis
# T1 sequence (P04062 whole entry): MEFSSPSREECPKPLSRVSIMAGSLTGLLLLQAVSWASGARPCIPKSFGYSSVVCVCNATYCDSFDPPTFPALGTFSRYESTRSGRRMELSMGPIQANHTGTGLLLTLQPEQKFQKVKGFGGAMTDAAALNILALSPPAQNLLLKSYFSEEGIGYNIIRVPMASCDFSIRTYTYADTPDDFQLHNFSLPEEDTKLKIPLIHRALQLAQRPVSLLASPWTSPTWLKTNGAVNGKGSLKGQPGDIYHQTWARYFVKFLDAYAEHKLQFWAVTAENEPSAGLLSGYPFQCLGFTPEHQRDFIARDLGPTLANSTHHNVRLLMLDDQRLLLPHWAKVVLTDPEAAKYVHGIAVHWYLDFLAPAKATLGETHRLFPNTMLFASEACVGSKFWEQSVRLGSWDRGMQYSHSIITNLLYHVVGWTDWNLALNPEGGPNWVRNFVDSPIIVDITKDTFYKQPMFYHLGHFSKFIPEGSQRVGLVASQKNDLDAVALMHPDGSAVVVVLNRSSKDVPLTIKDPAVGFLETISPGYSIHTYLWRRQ
# Outline: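 Imiglucerase in McIlvaine buffer pH 5.2 containing 0.2% (w/v) sodium taurocholate and 0.1% (v/v) Triton X-100. Enzyme pre-incubated 30 min at 37 °C with inhibitor. Then 4 mM 4-methylumbelliferyl β-D-glucopyranoside (substrate solution), 10 min at 37 °C. Stop with 100 mM glycine/NaOH pH 10.6, fluorescence ex 355/em 460 nm. IC50 from % activity vs log[I], at least five concentrations.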
# [2] = biological target: Probable alpha-glucosidase Os06g0675700 (Oryza sativa Japonica Group, UniProt Q653V7); assay: Inhibition of rice alpha-glucosidase
# Probable alpha-glucosidase Os06g0675700, sequence (Q653V7 whole entry): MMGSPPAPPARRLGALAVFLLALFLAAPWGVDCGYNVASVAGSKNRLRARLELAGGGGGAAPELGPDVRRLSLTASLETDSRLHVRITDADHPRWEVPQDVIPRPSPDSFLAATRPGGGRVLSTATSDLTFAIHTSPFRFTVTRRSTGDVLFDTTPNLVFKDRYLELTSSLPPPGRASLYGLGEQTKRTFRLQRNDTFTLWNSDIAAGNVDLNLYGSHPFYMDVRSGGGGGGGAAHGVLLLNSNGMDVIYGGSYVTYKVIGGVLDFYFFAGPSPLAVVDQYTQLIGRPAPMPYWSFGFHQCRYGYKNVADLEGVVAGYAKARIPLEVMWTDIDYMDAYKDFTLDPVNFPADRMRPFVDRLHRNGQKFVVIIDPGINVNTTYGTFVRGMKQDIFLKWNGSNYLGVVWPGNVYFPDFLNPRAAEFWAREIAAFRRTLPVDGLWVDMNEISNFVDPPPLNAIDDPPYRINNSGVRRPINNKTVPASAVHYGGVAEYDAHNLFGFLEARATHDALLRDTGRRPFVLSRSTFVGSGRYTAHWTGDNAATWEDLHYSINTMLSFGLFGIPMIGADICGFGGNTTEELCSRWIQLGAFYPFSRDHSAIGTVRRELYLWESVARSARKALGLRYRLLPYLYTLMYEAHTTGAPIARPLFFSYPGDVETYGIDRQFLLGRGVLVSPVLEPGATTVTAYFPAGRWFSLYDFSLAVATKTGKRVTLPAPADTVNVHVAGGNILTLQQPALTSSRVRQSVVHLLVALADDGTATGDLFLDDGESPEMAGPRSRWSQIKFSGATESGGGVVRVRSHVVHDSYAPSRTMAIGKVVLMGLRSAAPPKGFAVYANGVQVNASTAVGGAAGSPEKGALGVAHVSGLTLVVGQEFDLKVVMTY
# [3] = biological target: Alpha-galactosidase (Coffea arabica, UniProt Q42656); assay: Inhibition of alpha-galactosidase from coffee beans
# Alpha-galactosidase, sequence (Q42656 whole entry): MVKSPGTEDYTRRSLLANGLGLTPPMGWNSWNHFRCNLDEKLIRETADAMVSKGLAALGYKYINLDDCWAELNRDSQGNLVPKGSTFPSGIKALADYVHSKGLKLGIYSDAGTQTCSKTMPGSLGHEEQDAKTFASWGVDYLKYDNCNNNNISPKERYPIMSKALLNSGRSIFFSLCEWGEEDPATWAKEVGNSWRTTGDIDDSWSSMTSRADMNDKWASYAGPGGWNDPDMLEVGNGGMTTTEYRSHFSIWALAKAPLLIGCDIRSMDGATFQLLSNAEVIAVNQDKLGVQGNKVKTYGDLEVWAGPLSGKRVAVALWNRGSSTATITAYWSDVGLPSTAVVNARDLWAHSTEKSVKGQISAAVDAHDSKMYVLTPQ
# [4] = biological target: T1, Lysosomal acid glucosylceramidase; assay: Inhibition of recombinant glucocerebrosidase in McIlvaine buffer at pH 7.4 after 10 mins by fluorometric analysis
# [5] = biological target: T1, Lysosomal acid glucosylceramidase; assay: Competitive inhibition of recombinant glucocerebrosidase
# [6] = biological target: T2, Lysosomal acid glucosylceramidase (Homo sapiens) (UniProt P04062); assay: Enzyme stabilization ratio of recombinant glucocerebrosidase activity at 48 degC to at 37 degC at 100 uM after 60 mins
# T2 sequence (whole entry): T1 sequence (P04062 whole entry)
# [7] = biological target: T2, Lysosomal acid glucosylceramidase (Homo sapiens); assay: Inhibition of glucocerebrosidase in human intact fibroblasts at 50 uM after 24 hrs by fluorometric analysis
# Outline: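 Fibroblasts grown in MEM with 15% inactivated FCS, 37 °C, 5% CO2, passages 14–30. Plated in DMEM with aminocyclitol (50 μM final, from DMSO) for 24 h, washed with PBS. GCase assayed with 1 h incubation at 37 °C, stopped with 100 mM glycine-NaOH pH 10.6, fluorescence 355/460 nm. Untreated and treated cells in quadruplicate.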
# [8] = biological target: T3, Ceramide glucosyltransferase (Homo sapiens) (UniProt Q16739); assay: Inhibition of glucosylceramide synthase in human A549 cells at 250 uM after 35 mins by fluorometric analysis; format: cell-based
# T3 sequence (whole entry): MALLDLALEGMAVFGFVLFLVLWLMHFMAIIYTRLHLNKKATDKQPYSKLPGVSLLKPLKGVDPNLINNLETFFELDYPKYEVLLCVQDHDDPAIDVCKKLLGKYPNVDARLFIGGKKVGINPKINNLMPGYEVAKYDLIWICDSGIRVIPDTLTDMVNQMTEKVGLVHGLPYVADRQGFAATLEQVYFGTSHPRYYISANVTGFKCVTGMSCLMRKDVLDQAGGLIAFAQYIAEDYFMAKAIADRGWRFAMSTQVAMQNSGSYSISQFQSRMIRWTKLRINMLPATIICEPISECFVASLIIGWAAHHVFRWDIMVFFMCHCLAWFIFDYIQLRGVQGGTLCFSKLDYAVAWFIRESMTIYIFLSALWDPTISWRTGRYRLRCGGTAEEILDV
# [9] = Cytotoxicity against human wild type fibroblasts at up to 300 uM after 24 hrs by MTT assay; format: cell-based; conditions: fibroblast
# [10] = biological target: Oligo-1,6-glucosidase IMA1 (Saccharomyces cerevisiae S288c, UniProt P53051); assay: Inhibition of yeast alpha-glucosidase
# Oligo-1,6-glucosidase IMA1, sequence (P53051 whole entry): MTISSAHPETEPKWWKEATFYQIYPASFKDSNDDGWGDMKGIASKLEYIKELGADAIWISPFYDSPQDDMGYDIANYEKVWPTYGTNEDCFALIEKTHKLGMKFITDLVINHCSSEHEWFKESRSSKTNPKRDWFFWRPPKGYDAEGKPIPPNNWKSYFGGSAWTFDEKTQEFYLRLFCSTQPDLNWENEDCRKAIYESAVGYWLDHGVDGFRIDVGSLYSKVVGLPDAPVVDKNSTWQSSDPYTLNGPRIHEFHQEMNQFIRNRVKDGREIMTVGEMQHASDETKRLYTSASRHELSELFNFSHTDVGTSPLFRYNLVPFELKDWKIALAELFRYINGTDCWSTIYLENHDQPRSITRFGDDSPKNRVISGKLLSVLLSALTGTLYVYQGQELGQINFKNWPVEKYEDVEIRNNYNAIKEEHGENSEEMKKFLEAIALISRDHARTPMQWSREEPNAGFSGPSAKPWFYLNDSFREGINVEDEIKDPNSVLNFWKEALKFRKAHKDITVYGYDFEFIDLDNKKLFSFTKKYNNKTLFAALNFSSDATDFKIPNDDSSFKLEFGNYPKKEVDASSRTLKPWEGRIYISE
# [11] = biological target: T4, Beta-galactosidase (Bos taurus, UniProt Q58D55); assay: Inhibition of bovine liver beta-galactosidase
# T4 sequence (Q58D55 whole entry): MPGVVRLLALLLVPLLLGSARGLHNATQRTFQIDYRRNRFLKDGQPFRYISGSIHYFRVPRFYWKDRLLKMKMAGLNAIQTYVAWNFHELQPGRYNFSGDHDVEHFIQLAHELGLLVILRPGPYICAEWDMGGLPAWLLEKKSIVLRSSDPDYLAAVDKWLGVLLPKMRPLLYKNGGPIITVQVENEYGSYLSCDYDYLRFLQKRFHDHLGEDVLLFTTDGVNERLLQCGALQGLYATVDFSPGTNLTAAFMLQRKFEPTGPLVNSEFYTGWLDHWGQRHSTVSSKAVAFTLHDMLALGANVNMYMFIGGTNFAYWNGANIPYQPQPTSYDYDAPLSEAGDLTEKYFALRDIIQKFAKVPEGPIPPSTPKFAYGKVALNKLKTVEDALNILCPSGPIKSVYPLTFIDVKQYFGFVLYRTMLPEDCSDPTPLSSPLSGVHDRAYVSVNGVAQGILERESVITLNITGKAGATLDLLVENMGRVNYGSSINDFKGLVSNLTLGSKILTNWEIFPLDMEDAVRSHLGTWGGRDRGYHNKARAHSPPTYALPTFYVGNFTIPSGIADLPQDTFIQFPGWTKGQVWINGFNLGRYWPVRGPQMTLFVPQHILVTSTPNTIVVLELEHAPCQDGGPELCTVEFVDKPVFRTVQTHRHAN
# [12] = biological target: T2, Lysosomal acid glucosylceramidase (Homo sapiens); assay: Thermal stabilization of recombinant glucocerebrosidase assessed as enzyme activity at 150 uM at 48 degC after 60 mins
# Outline: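 GCase (2 mg/mL) heated at 48 °C, pH 7.4, with water (control) or compound at 10–150 μM final, for 20, 40 or 60 min. Then acetate-phosphate pH 5.0 and 4 mM 4-methylumbelliferyl β-D-glucoside in McIlvaine pH 5.2 added, 10 min at 37 °C. Stopped with glycine pH 10.6, 4-methylumbelliferone measured. Activity relative to identical assay at 37 °C. SR = relative activity with vs without inhibitor.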
IC50 [1] [µM],IC50 [2] [µM],IC50 [3] [µM],IC50 [10] [µM],IC50 [11] [µM],SMILES,Activity [9],further results
12.2,,,,,O[C@@H]1[C@@H](O)[C@H](O)[C@@H](NCc2cn(CCCc3nc4ccc(C(F)(F)F)cc4[nH]3)nn2)[C@H](O)[C@H]1O,,
2.19,> 100,> 100,> 100,43,OCCCCCCCCCCn1cc(CN[C@H]2[C@H](O)[C@@H](O)[C@H](O)[C@@H](O)[C@@H]2O)nn1,Non-toxic,IC50 [4]: 1.3 µM; Ki [5]: 0.89 µM; Ratio [6]: 6.9; inhibition [7]: 28%; inhibition [8]: 28%
10.3,,,,,O[C@@H]1[C@@H](O)[C@H](O)[C@@H](NCc2cn(Cc3cccc(I)c3)nn2)[C@H](O)[C@H]1O,,
466,,,,,COCCCOCCCn1cc(CN[C@H]2[C@H](O)[C@@H](O)[C@H](O)[C@@H](O)[C@@H]2O)nn1,,
237,,,,,CCCCc1ncc(Cn2cc(CN[C@H]3[C@H](O)[C@@H](O)[C@H](O)[C@@H](O)[C@@H]3O)nn2)[nH]1,,
114,,,,,Cn1nnc2ccc(Cn3cc(CN[C@H]4[C@H](O)[C@@H](O)[C@H](O)[C@@H](O)[C@@H]4O)nn3)cc21,,
4.32,,,,,O[C@@H]1[C@@H](O)[C@H](O)[C@@H](NCc2cn(CCCC3CCCCC3)nn2)[C@H](O)[C@H]1O,,
30.9,,,,,O[C@@H]1[C@@H](O)[C@H](O)[C@@H](NCc2cn(Cc3ccc(CN4CCCCC4)cc3)nn2)[C@H](O)[C@H]1O,,
1.5,> 100,> 100,> 100,> 100,O[C@@H]1[C@@H](O)[C@H](O)[C@@H](NCc2cn(CCCCC3CCCCC3)nn2)[C@H](O)[C@H]1O,Non-toxic,IC50 [4]: 0.3 µM; Ki [5]: 0.29 µM; Ratio [6]: 7.5; inhibition [7]: 30%; inhibition [8]: 8%
2.2,> 100,> 100,> 100,> 100,O[C@@H]1[C@@H](O)[C@H](O)[C@@H](NCc2cn(CC34CC5CC(CC(C5)C3)C4)nn2)[C@H](O)[C@H]1O,Non-toxic,IC50 [4]: 1.9 µM; Ki [5]: 1.05 µM; Ratio [6]: 0.7; inhibition [7]: 63%; inhibition [8]: 32%; Activity [12]: inactive
,> 100,> 100,> 100,> 100,CCCCCCCCCN1C[C@H](O)[C@@H](O)[C@H](O)[C@H]1CO,Non-toxic,
17.3,,,,,O[C@@H]1[C@@H](O)[C@H](O)[C@@H](NCc2cn(Cc3cc4nsnc4cc3Cl)nn2)[C@H](O)[C@H]1O,,
0.15,> 100,> 100,> 100,> 100,CCCCCCCCCCn1cc(CN[C@H]2[C@H](O)[C@@H](O)[C@H](O)[C@@H](O)[C@@H]2O)nn1,Non-toxic,
453,,,,,COCCCOCCCOCCCn1cc(CN[C@H]2[C@H](O)[C@@H](O)[C@H](O)[C@@H](O)[C@@H]2O)nn1,,
5.8,,,,,OCCCCCCCn1cc(CN[C@H]2[C@H](O)[C@@H](O)[C@H](O)[C@@H](O)[C@@H]2O)nn1,,
35.9,,,,,O[C@@H]1[C@@H](O)[C@H](O)[C@@H](NCc2cn(C3CSCCCSC3)nn2)[C@H](O)[C@H]1O,,
44.5,,,,,CSCCCn1cc(CN[C@H]2[C@H](O)[C@@H](O)[C@H](O)[C@@H](O)[C@@H]2O)nn1,,
1.5,> 100,> 100,> 100,> 100,O[C@@H]1[C@@H](O)[C@H](O)[C@@H](NCc2cn(CCC(c3ccccc3)c3ccccc3)nn2)[C@H](O)[C@H]1O,Non-toxic,IC50 [4]: 1.8 µM; Ki [5]: 0.77 µM; Ratio [6]: 0.5; inhibition [7]: 73%; inhibition [8]: 18%; Activity [12]: inactive
0.05,> 100,> 100,> 100,> 100,O[C@@H]1[C@@H](O)[C@H](O)[C@@H](NCc2cn(Cc3cc(OCc4ccccc4)cc(OCc4ccccc4)c3)nn2)[C@H](O)[C@H]1O,Non-toxic,IC50 [4]: 0.06 µM; Ki [5]: 0.05 µM; Ratio [6]: 31.2; inhibition [7]: 93%; inhibition [8]: 9%
325,,,,,CC(C)(C)OCCCOCCCn1cc(CN[C@H]2[C@H](O)[C@@H](O)[C@H](O)[C@@H](O)[C@@H]2O)nn1,,
66.5,,,,,CN1CCN(Cc2cccc(Cn3cc(CN[C@H]4[C@H](O)[C@@H](O)[C@H](O)[C@@H](O)[C@@H]4O)nn3)c2)CC1,,
181,,,,,CCCCOCCCOCCCn1cc(CN[C@H]2[C@H](O)[C@@H](O)[C@H](O)[C@@H](O)[C@@H]2O)nn1,,
0.06,> 100,> 100,> 100,> 100,CCCCCCCCCCCn1cc(CN[C@H]2[C@H](O)[C@@H](O)[C@H](O)[C@@H](O)[C@@H]2O)nn1,Non-toxic,IC50 [4]: 0.1 µM; Ki [5]: 0.05 µM; Ratio [6]: 30.5; inhibition [7]: 97%; inhibition [8]: 29%
134,,,,,CC(C)(CO)Cn1cc(CN[C@H]2[C@H](O)[C@@H](O)[C@H](O)[C@@H](O)[C@@H]2O)nn1,,
10,,,,,O[C@@H]1[C@@H](O)[C@H](O)[C@@H](NCc2cn(CCCCCOCc3ccccc3)nn2)[C@H](O)[C@H]1O,,
2.25,> 100,> 100,> 100,> 100,CCCCCCCCn1cc(CN[C@H]2[C@H](O)[C@@H](O)[C@H](O)[C@@H](O)[C@@H]2O)nn1,Non-toxic,

SMILES,IC50 [1] [µM],IC50 [2] [µM],IC50 [3] [µM],IC50 [10] [µM],IC50 [11] [µM],Activity [9],further results
CCCCCCCCCCN[C@H]1[C@H](O)[C@@H](O)[C@H](O)[C@@H](O)[C@@H]1O,,> 100,> 100,> 100,> 100,Non-toxic,Ratio [6]: 4.9
